Test results published in ChEMBL document CHEMBL4513216, “Probing the Open Global Health Chemical Diversity Library for Multistage-Active Starting Points for Next-Generation Antimalarials” (ACS Infect Dis, 2020).

Assay: Toxicity liver stage against HepG2, at 10uM
Type: cell-based
Parameters: test concentration 10 uM, cell line HepG2-A16-CD81EGFP
Conditions: human, HepG2-A16-CD81EGFP cells; read-out: INHIBITION
How it was run: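 Uninfected HepG2-A16-CD81EGFP cells, 3 × 10^3 per well, 1536-well, plated on prespotted compound at 10 μM final, parasite-free screening media added to match infected plates; puromycin 10 μM positive, DMSO 0.5% negative; run in parallel with 48 h PbLuc assay at 37 °C, 5% CO2; viability by CellTiter-Glo luminescence, normalized to controls.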

Structure (SMILES) | cytotoxicity at 10 µM
Fc1ccccc1Sc1ccccc1CNC1=NCCN1 | 12.5%
CC1CCN(C[C@H]2CN3CC[C@H]2C[C@@H]3CNC(=O)Nc2ccsc2)CC1 | 2.95%
COC(=O)c1ccc(C2SC(C)=Nc3c2c(=O)[nH]n3C2CCCC2)cc1 (configuration not stated) | 6.84%
CC(C)C1SCC(=O)Nc2c1cnn2-c1ccc(Cl)cc1 (configuration not stated) | 47%
CN(C)c1ccc2c(c1)CN(C(=O)c1c[nH]cn1)C2c1cnco1 (configuration not stated) | -0.234%
CC(C)Nc1nc2c(c(NC3CC3)n1)CN(C(=O)c1ccsc1)CC2 | -27.2%
Cn1nc(CN2CCCCC2)c2c1CN(C(=O)Nc1cccc(F)c1)C2 | 5.68%
CCS(=O)(=O)N1CCc2ncnc(OC)c2CC1 | 6.93%
O=C(c1cc[nH]n1)N1CC[C@@H]2CN(Cc3cccnc3)S(=O)(=O)[C@@H]2CC1 | 12.7%
OCCCNc1nc(O)c2c(n1)-c1ccccc1CC21CCCCC1 | 11.1%
Cc1[nH]/c(=N\C(=O)c2csc(NC3CC3)n2)sc1C | 37.4%
CC(=O)Nc1ncc(S(=O)(=O)Nc2ccc(C)cc2)s1 | 8.6%
CCc1noc(C2CCCCN2C(=O)c2cc(C)oc2C)n1 (configuration not stated) | 8.57%
Cc1ccnn1CCCNC(=O)C1CCN(S(C)(=O)=O)CC1 | 3.63%
CCN(CC)C(=O)CN1CCC2(C=Cc3cc(Cl)c(C)cc3O2)CC1 | -3.02%
Cc1cc(C)nc(N2CCC(c3ccnc(N(C)C)n3)CC2)n1 | 21.1%
CN(C)c1nccc(C2CCN(c3ncccn3)CC2)n1 | 0.59%
c1cc(CNc2ncc(-c3cnccn3)c(C3CC3)n2)ccn1 | 24%
CCn1ccc(-c2cc(NCCCOc3cccc(C)c3)nc(C)n2)n1 | -5.65%
O=C(NC1CC1)C1(Cc2ccccc2-c2ccncc2)CCOCC1 | -3.83%
CCCN(C(=O)c1cccnc1)c1nc2c(s1)CCc1c-2cnn1C | 5.05%
CCc1ccc(C(=O)N2CC[C@H](Oc3cccnc3C)[C@@H](O)CC2)cc1 | 8.24%

Structure (SMILES) | cytotoxicity at 10 µM
Cc1ncsc1-c1nnc(C2CCN(Cc3ccc(Cl)cc3)CC2)o1 | -4.41%
Cc1ccc(Nc2nccc(C3CCCN(CC(=O)N(C)C)C3)n2)nc1 (configuration not stated) | -2.09%
c1nc2c(c(NC3CCc4ncnn4C3)n1)CCC2 (configuration not stated) | -40.7%
CC(C)(C)CN(CCC#N)C(=O)c1cccc(CC#N)c1 | 7.05%
CC(c1nc(-c2ccccc2)no1)N1CCc2c(ncn2C2CC2)C1 (configuration not stated) | 7.12%
CN(CCc1ccncc1)CCc1nccs1 | 1.8%
COCC1CCN(c2ccnc3ccsc23)C1 (configuration not stated) | 6.24%
CC(C)(C)n1ncc(NCC(O)c2ccccc2)c(Cl)c1=O (configuration not stated) | 46.6%
N#Cc1cccn(CCOc2ccc(Cl)cc2)c1=O | 18.6%
CC(C)Cn1ncc(C(=O)NS(=O)(=O)c2ccccc2)c1C1CC1 | 2.35%
CSCc1cc(F)ccc1CNC(=O)N1CCCC(CO)C1 (configuration not stated) | 10.3%
COc1cc(C)sc1C(=O)NCCC(=O)N(C)c1ccccc1 | -1.41%
CC(NC(=O)COc1cccc[n+]1[O-])C1CC1 (configuration not stated) | -6.66%
CC(C)(C)C(=O)Cn1nc(C2CC2)cc(C(F)(F)F)c1=O | -8.06%
CN(c1ccc(CNC(=O)c2c[nH]c(=O)c(Cl)c2)cc1)C1CCCCC1 | 88.9%
CC(C)(C)SCC(=O)NCCc1csc(N2CCCC2)n1 | 8.74%
COCc1noc(C2(c3ccc(F)cc3)CCC2)n1 | 5.93%
Cc1cc(C(=O)NCc2ccccc2CN(C)Cc2ccco2)on1 | 3.57%
Cc1ccc(CC(=O)NC(C)C(=O)N2CCS(=O)(=O)CC2)s1 (configuration not stated) | 11.2%
Cn1cc(-c2csc(N3CCCCCC3)n2)cn1 | 4.22%
CC(C)(C)c1nc(CNC2CCCN(c3cccnn3)C2)no1 (configuration not stated) | 4.93%
Cc1nc(C)c(C)c(N2CCC(NCCOc3ccccc3)CC2)n1 | -1.45%

Structure (SMILES) | cytotoxicity at 10 µM
O=C(c1[nH]nc(C2CC2)c1Cl)N1CCN(S(=O)(=O)c2ccccc2)CC1 | 16%
Cc1cnn(CC2CCCN2c2ncnc3ccccc23)c1 (configuration not stated) | 46.8%
NC(=O)CCSc1ccccc1NCc1ccc(Cl)s1 | 7.74%
CC(C)(C)c1nc(CNc2ccccc2SCCC(N)=O)cs1 | 23.5%
CN(Cc1cnccn1)S(=O)(=O)c1ccc(C(F)(F)F)nc1 | -9.77%
CN(C)S(=O)(=O)c1ccc(CNc2ccc(Cl)cn2)cc1 | 7.25%
CCCN(CCc1ccccn1)C(=O)Cn1cc(C)cn1 | -9.22%
Cc1cc(C2CCCN(CC(=O)Nc3nc4c(s3)CCC4)C2)n[nH]1 (configuration not stated) | -44.2%
O=C(NC1CCN(CC2CC2)C1)c1ccc(N2CCC(O)CC2)cc1 (configuration not stated) | -11.8%
Cc1ccc(CN2C[C@H](NC(=O)c3nccn3C)[C@H]3OCCC[C@H]32)o1 | -85%
O=C(NCC1CC1)c1cc2c(s1)CCN2c1ncccn1 | -101%
CCOCC1CN(C(=O)c2ccco2)Cc2cnn(CC)c21 (configuration not stated) | -69%
CC(C)CC(=O)N1CC(=O)c2sc(Nc3ccc(C#N)cc3)nc2C1 | -0.279%
CNc1cc(C)nc(NC2CCCN(C3Cc4ccccc4C3)C2)n1 (configuration not stated) | 0.403%
CSCC[C@@H](CO)Nc1ccc(-c2nc(-c3ccccc3F)no2)cn1 | 9.74%
c1ccc(OCc2noc(CN3CCC(N4CCSCC4)CC3)n2)cc1 | -6.95%
NC1CCCCN(Cc2cc(-c3ccccc3OC(F)(F)F)no2)C1 (configuration not stated) | -4.52%
CC(=O)N1CCc2c(nc(N(C)C)nc2NC(C)Cc2cccs2)C1 (configuration not stated) | -42.9%
Fc1cc(Oc2ccc(C(F)(F)F)cn2)cc(F)c1CN1CCCC1 | 24%
O=C1N(CC2CC2)CCCC1(O)CN1CCc2[nH]ncc2C1 (configuration not stated) | -2.2%
C[C@H](c1ccc(F)cc1)n1c(C2CCN(C)CC2)n[nH]c1=O | 9.93%
CCN1CCCC(CN(C)c2nccc(-c3ccc(C)nc3C)n2)C1 (configuration not stated) | -13.5%

Structure (SMILES) | cytotoxicity at 10 µM
CC(C)[C@H]1CN(c2ccncc2)C[C@@H]1NS(=O)(=O)N(C)C | 4.56%
CC(C)c1cc(NC2CCCN(C(=O)c3cccs3)C2)ncn1 (configuration not stated) | -7.55%
COC[C@]1(O)CCN(C(=O)c2ccc(CN(C)C)o2)CC1(C)C | 4.35%
CN(Cc1cccc(OCCO)c1)Cc1cccc2ncccc12 | 26%
CSc1nccc(N2CCC(NCc3ccc4nsnc4c3)CC2)n1 | 28.3%
Cc1nc(CN(C)C)cc(N2CCCC(COc3ccc(F)cc3)C2)n1 (configuration not stated) | -7.4%
Cc1nc(C)c(C(=O)N2C[C@@H](C(=O)O)[C@H](C3CC3)C2)s1 | 7.53%
CCNC(=O)[C@@H]1C[C@@H](N)CN1Cc1ccc(Sc2ccc(C)cc2)o1 | -53.4%
COc1cc(N(C)Cc2cccc(-n3cccn3)c2)nc(N)n1 | 49.1%
Cc1[nH]c2c(C)ccc(C)c2c1CC(=O)NCC(O)c1cccnc1 (configuration not stated) | -2.11%
CCCN(CC)C(=O)c1cc(Cn2c(C)nc3ccccc32)[nH]n1 | 36.7%
CC1(C)CN(C(=O)c2ncc(F)cc2F)CCC1(O)CN1CCOCC1 (configuration not stated) | -8.37%
CCNc1ccnc(N2Cc3cnn(Cc4ccc(F)cc4)c3C2)n1 | 10%
O=C(c1cc(-c2cn[nH]c2)nc2cc(F)ccc12)N1CCS(=O)(=O)CC1 | 0.141%
Cc1nc(-c2cn(CCN)nn2)n(-c2ccc(C(F)(F)F)cc2)n1 | -1.77%
Cc1c[nH]c(CN2CCOC(c3ccc(Cl)cc3)C2)c(C)c1=O (configuration not stated) | 13.4%
Cc1ccc(Cl)cc1C(=O)N1CCC2(CC1)c1ccccc1[C@@H](N)[C@@H]2O | -13.8%
O=C1CC[C@H]2CN(Cc3ccc(Cl)s3)CC[C@H]2N1CCc1c[nH]cn1 | 38.5%
Cc1cc(C)c2nc(CN3CCCC(c4cc[nH]n4)C3)cc(O)c2c1 (configuration not stated) | -3.97%
CCn1ccnc1CN1CCCC(CO)(Cc2cccc(Cl)c2)C1 (configuration not stated) | -0.0444%
COc1ccccc1N1CCN(C(=O)c2ccnc(N(C)C)c2)CC1 | 84.2%
COc1cc(C(=O)Nc2nc(C)no2)cc(Cl)c1OC | -4.29%

Structure (SMILES) | cytotoxicity at 10 µM
CC(C)c1n[nH]c(C(=O)Nc2ccncc2)c1Br | 12.6%
Cc1cccc(NC2CCN(C(=O)Nc3cccc4[nH]ccc34)CC2)n1 | -6.85%
c1cncc(-c2ccc3c(c2)C2(CC3)CCN(c3nncs3)CC2)c1 | 13.1%
Cn1cnc(S(=O)(=O)N2C[C@H]3CN(Cc4ccccn4)C[C@H]3C2)c1 | 4.26%
CN(C)C(=O)[C@@]12CCO[C@@H]1CCN(Cc1ccc3c(c1)OCO3)C2 | 0.863%
CC(C)N1CCOCC2(CCCN(C(=O)c3cncn3C)C2)C1 (configuration not stated) | -1.09%
CC(C)NC(=O)N1CCN(CC2CC2)CC2(CC(=O)N(C)C2)C1 (configuration not stated) | -1.34%
CCOC(=O)[C@]12CCCN(Cc3nccs3)C[C@H]1CN(C(C)C)C2 | -8.81%
Cc1cnc(N2CCCC3(CCCN3CC(=O)N(C)C)C2)nc1 (configuration not stated) | -0.634%
COCCN1CC2(CCOCC2)c2cc(NC(=O)C3CC=CC3)ccc21 | -109%
O=C1CC2(CCCCN2C(=O)c2ccco2)CN1c1cccnc1 (configuration not stated) | -1.69%
COCCN1CCO[C@H]2CN(C(=O)c3cccs3)C[C@H]21 | 2.1%
O=C1CC2(CCN(Cc3ccco3)C2)CN1c1ccc2c(c1)OCO2 (configuration not stated) | -75.9%
Cc1ccc(CN2Cc3nnn(C)c3C(COCc3ccccc3)C2)s1 (configuration not stated) | 1.58%
Cc1cccc(CN2C[C@@H]3OCCN(c4ccnc(N(C)C)n4)[C@@H]3C2)c1 | -94.9%
COc1cccc(-c2ncc(CN3C[C@H]4CC[C@@H](C3)N(C)C4=O)s2)c1 | 6.74%
CCOCCN1CCN(C=C2NN=C(c3occc3C)O2)CC1CC (configuration not stated) | -50.3%
Cc1[nH]n(C)c2nc(=O)cc(C(F)(F)C(F)(F)F)c1-2 | -2.22%
NC1CCC(Nc2nccc(CCC(F)(F)F)n2)CC1 (configuration not stated) | -15%
